From PubChem
An excerpt weighted towards active compounds, which were near 3.1% of everything screened.
miR-122 sensor: inhibitors of miR-122 in Huh7 cells; Huh7 miR-122 Renilla luciferase sensor, 48 h; neutral wells = 0, positive control = 100; activation (reporter increase), % at 12.5 µM; hit rate 0.3% among 340,000; AID 602342;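 active means mean replicate activation score at least 90 and every replicate individually at or above 90; inconclusive means only one of the two criteria met; inactive means neither criterion met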;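 further: higher luciferase means less miR-122 activity so hits act as miR-122 inhibitors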
E-sel inducer: E-selectin induction on HUVECs; P16581; HUVEC E-selectin immunofluorescence imaging; normalized: neutral wells 0, TNF-alpha wells 100; activation, % at 7.58 µM; hit rate 0.37% among 260,000;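 active means mean E-selectin-positive cell signal at least 10% of the positive control, reached in at least 60% of replicates, without over 20% cell loss; inconclusive means no rule given, readout overlaps actives, possibly toxicity-flagged; inactive means the rest, including those meeting only one limit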
Target sequence (P16581 whole entry, looked up): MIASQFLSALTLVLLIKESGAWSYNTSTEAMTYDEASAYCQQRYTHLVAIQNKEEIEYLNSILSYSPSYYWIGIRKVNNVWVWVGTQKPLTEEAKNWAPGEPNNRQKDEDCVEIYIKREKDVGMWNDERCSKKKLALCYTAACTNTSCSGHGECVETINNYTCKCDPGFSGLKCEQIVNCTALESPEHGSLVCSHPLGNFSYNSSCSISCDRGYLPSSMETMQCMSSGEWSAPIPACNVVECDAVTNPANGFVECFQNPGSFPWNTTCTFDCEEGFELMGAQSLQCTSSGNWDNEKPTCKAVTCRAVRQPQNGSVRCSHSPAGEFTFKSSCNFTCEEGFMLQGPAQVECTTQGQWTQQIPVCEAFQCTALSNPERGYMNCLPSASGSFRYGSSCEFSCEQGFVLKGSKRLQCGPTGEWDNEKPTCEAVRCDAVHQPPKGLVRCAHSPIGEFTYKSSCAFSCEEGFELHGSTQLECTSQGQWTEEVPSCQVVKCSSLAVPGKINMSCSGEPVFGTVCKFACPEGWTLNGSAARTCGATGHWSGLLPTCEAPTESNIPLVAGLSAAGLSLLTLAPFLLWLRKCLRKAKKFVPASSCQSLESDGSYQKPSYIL
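Test system: HUVEC; input: 3,000 HUVEC/well; measured by: immunofluorescence imaging; read-out: % PE-positive cells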
Ecoli rRNA inh: inhibitors of bacterial rRNA selective over humanized ribosomes; E. coli WT GFP vs humanized-ribosome RFP mutants, fluorescence, 24 h; active compounds read low; DMSO median 0, no signal -100; GFP signal change (wild-type ribosome), % (no concentration beside the values); hit rate 1.6% among 350,000; AID 720706;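 active means significant combined selectivity score with lowered wild-type GFP, culture density cut under 30%, mutant RFP and density less affected; inactive means any of these conditions unmet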
Cneo AK release: causes C. neoformans cell lysis | AID 651654 | lysis activity, % at 15 µM | hit rate 0.2% among 360,000 | adenylate kinase release luminescence, 4 h; normalised: neutral wells 0, clomiphene wells 100;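 active means mean lysis activity across replicates of at least 80%, whatever share of replicates individually reach that level; inactive means mean lysis activity below 80%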
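Assay system: log-phase C. neoformans yeast / Quantity: yeast cell density of 5 × 10^6 cells/mL / Medium: fresh YPD growth medium / Compound: single dose / Timing: static 4 h at 37 °C with compound, 1 h detection / Measured by: adenylate kinase release luminescence / Read-out: lysis from increased AK signal / Benchmarks: Clomiphene as positive lysis control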
DENV2 CPE: protects cells from dengue virus 2 cytopathic effect | DENV2-infected cells, cytopathic effect rescue, plate reader | CPE inhibition, % at 9.99 µM | hit rate 1.7% among 350,000; in the data active means CPE inhibition above about 20%, passing the limit was not always enough; inconclusive means no clear call, values can overlap the other calls; tested in BHK-21 cells
Large screens that a line does not name were inactive; ! = a repeat was not active.

CCOC(=O)NC(N(O)c1cccc(Cl)c1)C(Cl)(Cl)Cl (stereo not drawn)	Ecoli rRNA inh -28 (no result: E-sel inducer)
CCCNC(=O)Nc1ccc2c(c1)C(=O)N(C)[C@@H]1CC[C@H](CC(=O)O)O[C@@H]1CO2	none
COc1ccc(S(=O)(=O)Nc2ccc3c(c2)C(=O)N([C@@H](C)CO)C[C@@H](C)[C@@H](CN(C)Cc2ccc(C(=O)O)cc2)OCCCC[C@H](C)O3)cc1	DENV2 CPE 25.8
C[C@@H]1CN([C@@H](C)CO)C(=O)c2cc(-c3cccc(C#N)c3)cnc2O[C@H]1CN(C)C(=O)C1CCC1	none (no result: Ecoli rRNA inh)
Cc1cc(C)c(-n2c(SCc3nc4ccccc4s3)n[nH]c2=O)c(C)c1	Ecoli rRNA inh -24 (no result: miR-122 sensor, E-sel inducer, Cneo AK release)
COC(=O)CC/C(C)=N\Nc1ccc([N+](=O)[O-])cc1[N+](=O)[O-]	none (no result: E-sel inducer, Ecoli rRNA inh, DENV2 CPE)
Cc1noc(C)c1NC(=O)N(C)C[C@@H]1OCCCC[C@@H](C)Oc2ccc(NS(C)(=O)=O)cc2C(=O)N([C@@H](C)CO)C[C@H]1C	none
C[C@H](CO)N1C[C@H](C)[C@H](CN(C)C(=O)CCC(F)(F)F)OCCCC[C@H](C)Oc2ccc(NC(=O)c3ccccc3)cc2C1=O	DENV2 CPE 21
C[C@@H]1CCCCO[C@@H](CN(C)C(=O)CCC(F)(F)F)[C@H](C)CN([C@@H](C)CO)C(=O)c2cc(NC(=O)c3ccccc3)ccc2O1	none
CCC(N=c1cc(-c2ccc(OC)c(OC)c2)oc2ccc(C)cc12)C(=O)O (stereo not drawn)	DENV2 CPE 22 (no result: miR-122 sensor, E-sel inducer, Cneo AK release)
COc1ccc2c(c1)CO[C@@]21O[C@H](CCO)C[C@H](O)[C@H]1O	none
C/C=C/c1ccc(C2[C@@H]3CN(S(=O)(=O)c4ccc(C)cc4)C[C@H]2N3)cc1 (stereo partly drawn)	DENV2 CPE inconclusive (no result: miR-122 sensor, Cneo AK release)
COc1ccc(NC(=O)N(C)C[C@@H]2OCCCC[C@H](C)Oc3ccc(NC(=O)NC(C)C)cc3C(=O)N([C@H](C)CO)C[C@@H]2C)cc1	none
CN1CCN(C(=O)C[C@@H]2CC[C@@H]3[C@H](COC[C@H](O)CN3C(=O)Nc3ccc(Cl)cc3)O2)CC1	Ecoli rRNA inh -18
C[C@H](CO)N1C[C@H](C)[C@@H](CN(C)Cc2ccc3c(c2)OCO3)Oc2ccc(NC(=O)Cn3cnnn3)cc2C1=O	none
COc1ccc(-c2nn(-c3ccccc3)cc2/C=N/O)cc1	Ecoli rRNA inh -38
C[C@@H]1CCCCO[C@@H](CN(C)C(=O)Nc2cccc3ccccc23)[C@@H](C)CN([C@@H](C)CO)C(=O)c2cc(NC(=O)Cc3ccccc3)ccc2O1	none (no result: miR-122 sensor, Cneo AK release)
O=C(NC1CC1)c1ccc(NC(=O)C2CCCC2)cc1	DENV2 CPE 72
C[C@H](CO)N1C[C@H](C)[C@@H](CN(C)Cc2ccc(Cl)c(Cl)c2)Oc2c(NS(=O)(=O)c3cccs3)cccc2C1=O	miR-122 sensor 95!
C[C@H]1C=C(C(=O)N2CCN(Cc3ccc4c(c3)OCO4)CC2)O[C@@H](OCc2ccc(CO)cc2)C1	DENV2 CPE 24! (no result: miR-122 sensor)
Cc1cc(Cl)c(S(=O)(=O)Nc2ccc3c(c2)OCO3)cc1OCC(=O)NC1CCCCC1	miR-122 sensor 94.4 (no result: E-sel inducer, Ecoli rRNA inh, DENV2 CPE)
CCCN1C[C@H](C)[C@H](OC)CN(C)C(=O)c2ccc(NC(=O)Nc3cccc(F)c3)cc2OC[C@H]1C	DENV2 CPE 25 (no result: miR-122 sensor, Cneo AK release)
CC(=O)N1c2ccc(S(=O)(=O)NCCc3ccccc3)cc2CC1C (stereo not drawn)	miR-122 sensor 153
COc1ccc(N2CCN(C(=O)c3oc4ccccc4c3C)CC2)cc1	Ecoli rRNA inh -38 (no result: miR-122 sensor, E-sel inducer, Cneo AK release, DENV2 CPE)
c1ccc2c(C(c3nnnn3-c3ccc4c(c3)OCCO4)N3CCCC3)ccnc2c1 (stereo not drawn)	none (no result: miR-122 sensor, Cneo AK release)
CCC(=O)Nc1ccc2c(c1)OC[C@@H](C)N(C(=O)Cc1ccccn1)C[C@@H](C)[C@@H](OC)CN(C)C2=O	none
C[C@@H]1CN([C@H](C)CO)C(=O)c2cc(NC(=O)Nc3ccc4c(c3)OCO4)ccc2O[C@@H](C)CCCCO[C@H]1CN(C)Cc1ccccc1	none
CCc1ccc2c(CN3CCC(C(=O)OC)CC3)cc(=O)oc2c1	Ecoli rRNA inh -22 (no result: E-sel inducer)
O=C(c1ccc(F)cc1)N1CC(=O)N2[C@@H](CO)[C@H](c3ccc(C#CC4CC4)cc3)[C@@H]2C1	DENV2 CPE 41 (no result: miR-122 sensor, Cneo AK release)
CC(=O)N(C[C@H]1N[C@H](CO)[C@H]1c1ccc(-c2ccc(F)cc2)cc1)C(C)C	DENV2 CPE 63.8
CN(C)CC(=O)N1[C@H](CO)[C@@H](c2ccccc2)C12CN(C(=O)c1ccccc1)C2	DENV2 CPE 81 (no result: miR-122 sensor, Cneo AK release)
COc1cc(-c2cc3nc(NCCc4ccc(S(N)(=O)=O)cc4)ccn3n2)cc(OC)c1OC	none (no result: miR-122 sensor)
O=C(Nc1cc(S(=O)(=O)N2CCOCC2)ccc1N1CCOCC1)c1ccccc1[N+](=O)[O-]	none (no result: E-sel inducer)
O=C(c1ccncc1)N1CC(=O)N2[C@H](CO)[C@H](c3ccc(C#CCC4CCCC4)cc3)[C@@H]2C1	none (no result: miR-122 sensor, E-sel inducer, Cneo AK release, DENV2 CPE)
O=C(COn1nnc2ccc(S(=O)(=O)N3CCOCC3)cc21)Nc1c(F)c(F)c(F)c(F)c1F	Ecoli rRNA inh -20 (no result: E-sel inducer)
CCc1ccccc1OCC(=O)NNCC(=O)Nc1cccc(C#N)c1	Ecoli rRNA inh -20, DENV2 CPE 41 (no result: E-sel inducer)
CN(C)CC#Cc1ccc([C@@H]2[C@@H](CO)N3CCCCN(C(=O)C4CCCC4)C[C@@H]23)cc1	none (no result: E-sel inducer, Ecoli rRNA inh)
CCN(C(=O)CSc1nnc(NCCOC)s1)c1c(N)n(Cc2ccccc2)c(=O)[nH]c1=O	DENV2 CPE 68.9 (no result: miR-122 sensor, E-sel inducer)
COCC(=O)Nc1ccc2c(c1)C(=O)N(C)C[C@@H](OC)[C@@H](C)CN(Cc1ccccc1)[C@@H](C)CO2	none
Cc1[nH]n(C(N)=S)c(=O)c1N=Nc1cccc(C(F)(F)F)c1	none (no result: miR-122 sensor, Cneo AK release)
Nn1c(=S)[nH]c2sc3c(c2c1=O)CCCC3	Ecoli rRNA inh -21 (no result: miR-122 sensor, E-sel inducer, Cneo AK release)
O=C(/C=C/c1ccco1)NC(=S)Nc1cccc(-c2nc3ccccc3o2)c1	miR-122 sensor 130.5 (no result: E-sel inducer, Ecoli rRNA inh, Cneo AK release, DENV2 CPE)
O=C(Nc1ccccc1)N1C[C@@H]2[C@H](c3ccccc31)[C@@H](CO)N2Cc1ccccc1	DENV2 CPE 45.3
COC(=O)c1cn(CCNC(=O)Nc2ccccc2)nn1	none (no result: miR-122 sensor, E-sel inducer, Ecoli rRNA inh)
CC(NC(=O)c1ccc(OC2CCN(C(=O)c3cccnc3)CC2)cc1)C1CC1 (stereo not drawn)	none
Cc1cc(-c2ccc(C)c(S(=O)(=O)NCCc3ccco3)c2)on1	none (no result: E-sel inducer)
C[C@@H]1CN([C@H](C)CO)C(=O)c2cc(NC(=O)Nc3ccc(F)cc3)ccc2O[C@@H]1CN(C)S(C)(=O)=O	none
COCC(=O)N(C)C[C@@H]1Oc2cc(-c3ccc(F)cc3)ccc2S(=O)(=O)N([C@H](C)CO)C[C@H]1C	E-sel inducer 57.8!
CCC(=O)N1CC2(C1)[C@H](c1ccccc1)[C@H](CO)N2Cc1ccccc1F	none (no result: miR-122 sensor, Cneo AK release)
CSc1c(-c2ccccn2)c(N)nn1C(=O)C1CC1	Ecoli rRNA inh -24 (no result: miR-122 sensor, E-sel inducer, Cneo AK release)
Nc1nc(N)c(Br)c(Nc2ccc(Cl)c(Cl)c2)n1	none
CC(=O)c1cccc(NC(=S)NC2CCCCCCC2)c1	Cneo AK release 129, DENV2 CPE inconclusive
